Laboratory results as given in ChEMBL document CHEMBL1133108, “Neurosteroid analogues. 8. Structure-activity studies of N-acylated 17a-aza-D-homosteroid analogues of the anesthetic steroids (3alpha, 5alpha)- and (3alpha,5beta)-3-hydroxypregnan-20-one” (J Med Chem, 2000).

What was measured:
[1] = biological target: T1, GABA-A receptor; alpha-1/beta-2/gamma-2 (Rattus norvegicus) (UniProt P18508+P62813+P63138); test: Electrophysiological effect on rat alpha-1-beta-2-gamma-2 GABA-A receptor subunits expressed in xenopus laevis oocytes at 0.1 uM; format: functional, cell-based; details: Oocyte
Outline: (§1)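 Oocytes express rat α1β2γ2 GABAA receptors. The control response uses 2 μM GABA. Steroid is co-applied at 0.1, 1 or 10 μM. The value is the ratio of current with steroid to current without it. N = 3–6 (12 for one reference steroid), mean ± SEM. These are not full concentration-response curves.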

[2] = biological target: GABA-A receptor; anion channel; test: Displacement of […]-tert-butylbicyclophosphorothionate (TBPS) from Gamma-aminobutyric acid A (GABA-A) receptor of rat brain membranes; format: cell membranes, Membrane
Outline: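 Noncompetitive displacement of [35S]TBPS from the picrotoxin site in rat brain membranes. Full concentration-response curves were fitted for IC50. Data come from duplicate experiments, each run in triplicate, with mean ± SEM reported. Hill coefficients are given.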

[3] = biological target: T1, GABA-A receptor; alpha-1/beta-2/gamma-2 (Rattus norvegicus); test: Electrophysiological effect on rat alpha-1-beta-2-gamma-2 GABA-A receptor subunits expressed in xenopus laevis oocytes at 10 uM in the absence of GABA; format: functional, cell-based; details: Oocyte
Outline: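 Rat α1β2γ2 GABAA receptors are expressed in Xenopus oocytes. Steroid at 10 μM is applied alone, without GABA, and the directly gated current is measured. The value is the ratio of steroid-only current to the 2 μM GABA control current. N = 3–6 (12 for one reference steroid), mean ± SEM.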

[4] = biological target: T1, GABA-A receptor; alpha-1/beta-2/gamma-2 (Rattus norvegicus); test: Electrophysiological effect on rat alpha-1-beta-2-gamma-2 GABA-A receptor subunits expressed in xenopus laevis oocytes at 10 uM; format: functional, cell-based; details: Oocyte; outline: as §1
[5] = biological target: T1, GABA-A receptor; alpha-1/beta-2/gamma-2 (Rattus norvegicus); test: Electrophysiological effect on rat alpha-1-beta-2-gamma-2 GABA-A receptor subunits expressed in xenopus laevis oocytes at 1 uM; format: functional, cell-based; details: Oocyte; outline: as §1

| SMILES | Activity [1] | IC50 [2] | Activity [3] | Activity [4] | Activity [5] |
| --- | --- | --- | --- | --- | --- |
| C[C@]12CCC3C(CC[C@@H]4C[C@H](O)CC[C@]34C)C1CCCN2C(=O)C(F)(F)F (some centres undefined) | 0.98 | 6.22 µM | 0.02 | 1.12 | 0.96 |
| CC(=O)[C@H]1CC[C@H]2[C@@H]3CC[C@H]4C[C@H](O)CC[C@]4(C)[C@H]3CC[C@]12C [BREXANOLONE] | 1.26 | 0.074 µM | 0.37 | 9.65 | 3.89 |
| CC(=O)N1CCCC2C3CC[C@@H]4C[C@H](O)CC[C@]4(C)C3CC[C@@]21C (some centres undefined) | 1.37 | – | 0.01 | 1.18 | 1.04 |
| C[C@]12CCC3C(CC[C@@H]4C[C@H](O)CC[C@]34C)C1CCCN2C(=O)CO (some centres undefined) | 1.36 | 0.93 µM | 0.1 | 3.87 | 1.57 |
| C[C@]12CCC3C(CC[C@H]4C[C@H](O)CC[C@]34C)C1CCCN2C(=O)C(F)(F)F (some centres undefined) | 1.11 | 0.43 µM | 0.5 | 10.1 | 1.91 |
| C[C@]12CCC3C(CC[C@H]4C[C@H](O)CC[C@]34C)C1CCCN2C(=O)CO (some centres undefined) | 1.17 | 0.045 µM | 0.49 | 8.09 | 1.73 |
| C[C@]12CC[C@@H](O)C[C@@H]1CC[C@@H]1[C@@H]2CC[C@]2(C)[C@@H](C(=O)CO)CC[C@@H]12 | 1.3 | 0.039 µM | 1.67 | 11.8 | 4.55 |
| CC(=O)[C@H]1CC[C@H]2[C@@H]3CC[C@@H]4C[C@H](O)CC[C@]4(C)[C@H]3CC[C@]12C [ELTANOLONE] | 0.97 | 0.071 µM | 0.01 | 4.3 | 1.92 |
| CC(=O)N1CCCC2C3CC[C@H]4C[C@H](O)CC[C@]4(C)C3CC[C@@]21C (some centres undefined) | 1.21 | 0.2 µM | 0.05 | 3.74 | 1.66 |
| C[C@]12CC[C@@H](O)C[C@H]1CC[C@@H]1[C@@H]2CC[C@]2(C)[C@@H](C(=O)CO)CC[C@@H]12 | 1.21 | 0.12 µM | 0.19 | 5.43 | 2.37 |
| C[C@@]1(O)CC[C@]2(C)C3CC[C@@]4(C)C(CCCN4C(=O)CO)C3CC[C@H]2C1 (some centres undefined) | 1 | 0.55 µM | 0.2 | 6.5 | 1.22 |
| CC(=O)N1CCCC2C3CC[C@H]4C[C@](C)(O)CC[C@]4(C)C3CC[C@@]21C (some centres undefined) | 0.96 | 2.61 µM | 0.05 | 1.99 | 1.04 |
